Screening data: PubChem, SRMLSC
The entries come from a sample that favours hits as a whole.
H69AR inhibit = growth inhibitors of human H69AR lung tumor cells; AID 598; H69AR lung tumor viability, ATP luminescence, 72 h; hits give low values; hit rate 6% among 85,000; viability, % at 10 µM;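 active = viability at or below 40%; inactive = viability above 40%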;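 note: multidrug resistant small cell line overexpressing MRP-1 efflux transporter; 100% = mean luminescence of untreated control wells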
HUVEC prolif 384 = inhibitors of human endothelial cell proliferation | HUVEC proliferation, CellTiter-Glo luminescence, 72 h; hits give low values | viability, % at 10 µM (by protocol) | hit rate 1.1% among 86,000 | AID 648;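 active = viability at or below 30%; inactive = viability above 30%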;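 note: 100% = median luminescence of DMSO-only cell control wells on each plate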
HCT116 PTEN-null = suppresses growth of cells with PTEN deletion | HCT116 PTEN-null viability, CellTiter-Glo, 60 h; hits give low values | viability, % at 10 µM | hit rate 1.2% among 140,000;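 active = viability at or below a set limit, 4 SD under the median of all tested compounds, cut at about 3.7% in these data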;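 note: PTEN knockout HCT116 line with beta catenin targeted HCT116 as companion control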
bCat KO growth = beta-catenin-lacking colon tumor cell growth suppression | HCT116 beta-catenin knockout viability, CellTiter-Glo, 60 h; hits give low values | viability, % at 10 µM | hit rate 1.5% among 140,000 | AID 818;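 active = viability at or under a set limit, the compound median less 4 SD, cut at about 6% in these data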;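 note: 0% = Hyamine 1622 control at 20 µM and 100% = untreated cell control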
Fibroblast inh = blocks proliferation of human lung fibroblasts. hit rate 1.1% among 85,000. LL 47 human lung fibroblast viability, ATP luminescence; hits give low values. viability, % at 10 µM. AID 719;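 active = viability at or below 50% in the single dose screen; inactive = viability above 50%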;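 note: compound exposure lasted 72 h before the ATP readout; 100% = median luminescence of untreated cell-only wells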
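Material: human lung fibroblast line LL 47, low passage; Evaluation: viability percentage against median untreated-cell control; Buffer or medium: 15% FBS in IMEM; Incubation: 72 h compound exposure at 37 °C after overnight plating; Dosing: 0.1% DMSO in all compound wells; Measured by: CellTiter-Glo luminescence.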
* marks the source's active call; other numbers are inactive results.

Results for CCn1cc(C(=O)NCCc2ccccc2)c(=O)c2cc(F)c(N3CCN(C)CC3)cc21 ?
H69AR inhibit: 42; HUVEC prolif 384: 17*; HCT116 PTEN-null: 53; bCat KO growth: 51; Fibroblast inh: 79

How did C(=N\Nc1nc2ccccc2[nH]1)/c1c[nH]c2ccccc12 do in these assays?
HCT116 PTEN-null: 14; bCat KO growth: 9

What do the screens show for `COc1ccc(N(CC(=O)Nc2cc(C)ccc2OC)S(=O)(=O)c2c(C)noc2C)cc1`?
H69AR inhibit: 13*; HUVEC prolif 384: 59; HCT116 PTEN-null: 34; bCat KO growth: 31; Fibroblast inh: 82

Results for CCOC(=O)c1cnc(-n2nc(C)cc2C)nc1NC1CCCCC1 ?
H69AR inhibit: 1.1*; HUVEC prolif 384: 32; HCT116 PTEN-null: 2.1*; bCat KO growth: 1.9*

How did Cc1ccc2nc3sc(-c4nnc(-c5ccccc5[N+](=O)[O-])o4)c(N)c3cc2c1 do in these assays?
HCT116 PTEN-null: 92; bCat KO growth: 99

How did C=CCn1c(C)cc(C(=O)CSc2nnc(NCc3ccccc3)s2)c1C do in these assays?
H69AR inhibit: 25*; HUVEC prolif 384: 58; HCT116 PTEN-null: 37; bCat KO growth: 21; Fibroblast inh: 53

Results for COc1ccc(N2CCN(c3oc(Cc4ccccc4)nc3C#N)CC2)cc1 ?
H69AR inhibit: 35*; HUVEC prolif 384: 82; HCT116 PTEN-null: 60; bCat KO growth: 64; Fibroblast inh: 96

How did COc1ccc(-n2nc(C(=O)Nc3ccc4c(c3)OCO4)c3c4ccccc4n(C)c3c2=O)cc1 do in these assays?
H69AR inhibit: 85; HUVEC prolif 384: 88; Fibroblast inh: 93

Results for COc1ccccc1N1CCN(CC(=O)c2c(C)n(C)c3ccccc23)CC1 ?
H69AR inhibit: 70; HUVEC prolif 384: 102; HCT116 PTEN-null: 64; bCat KO growth: 73; Fibroblast inh: 100

Results for COC(=O)c1ccccc1NC(=O)c1c(O)c2cccc3c2n(c1=O)CCC3 ?
H69AR inhibit: 105; HUVEC prolif 384: 116; Fibroblast inh: 104

How did CC(C)(C)c1n[nH]c2c1CCCC2 do in these assays?
HCT116 PTEN-null: 92; bCat KO growth: 98

What do the screens show for `CCOc1ccc(NC(=NCc2ccc3c(c2)OCO3)SC2CC(=O)N(c3ccccc3)C2=O)cc1` (centres undefined)?
H69AR inhibit: 35*; HUVEC prolif 384: 53; HCT116 PTEN-null: 69; bCat KO growth: 70; Fibroblast inh: 83

Results for COc1cc(NC(=O)c2ccc(C)cc2)c(OC)cc1NC(=O)CN1CCCCC1 ?
H69AR inhibit: 61; HUVEC prolif 384: 86; HCT116 PTEN-null: 85; bCat KO growth: 80; Fibroblast inh: 96

How did CC1CCN(C(=O)c2cc(-c3ccccc3O)on2)CC1 do in these assays?
H69AR inhibit: 94; HUVEC prolif 384: 111; HCT116 PTEN-null: 101; bCat KO growth: 100; Fibroblast inh: 106

How did COc1ccc(C)cc1NC(=O)CN1C(=O)c2cccc3cccc1c23 do in these assays?
H69AR inhibit: 28*; HUVEC prolif 384: 47; HCT116 PTEN-null: 62; bCat KO growth: 76; Fibroblast inh: 55

What do the screens show for `NC(=O)c1ccc(N2CCCCC2)c(N2C(=O)C3C4C=CC(C4)C3C2=O)c1` (centres undefined)?
H69AR inhibit: 71; HUVEC prolif 384: 98; HCT116 PTEN-null: 87; bCat KO growth: 92; Fibroblast inh: 100

Results for COc1cc(C(=O)NCC(c2cccnc2)N2CCN(c3ccccc3)CC2)cc(OC)c1OC (centres undefined) ?
H69AR inhibit: 79; HUVEC prolif 384: 91; HCT116 PTEN-null: 81; bCat KO growth: 92; Fibroblast inh: 100

Results for COc1ccc(C(=O)c2ccc(OC)cc2O)c(O)c1 ?
H69AR inhibit: 32*; HUVEC prolif 384: 90; HCT116 PTEN-null: 86; bCat KO growth: 64; Fibroblast inh: 89

Results for COc1ccc(-c2noc(CSc3nnc(Cc4ccccc4)n3-c3cccc(C)c3)n2)cc1OC ?
H69AR inhibit: 56; HUVEC prolif 384: 99; HCT116 PTEN-null: 73; bCat KO growth: 86; Fibroblast inh: 95

How did COc1cccc(C2=NOC(C(=O)NCc3ccccc3)C2)c1 (centres undefined) do in these assays?
H69AR inhibit: 26*; HUVEC prolif 384: 63; HCT116 PTEN-null: 83; bCat KO growth: 92; Fibroblast inh: 97

How did Cc1ccccc1OCCCCc1c(C)n[nH]c1C do in these assays?
H69AR inhibit: 90; HUVEC prolif 384: 83; HCT116 PTEN-null: 65; bCat KO growth: 48; Fibroblast inh: 94

What do the screens show for `Cc1cc(C)c2nc(NNC(=O)c3ccc(S(=O)(=O)N4CCCC(C)C4)cc3)sc2c1` (centres undefined)?
HCT116 PTEN-null: 7; bCat KO growth: 4.0*

What do the screens show for `Cc1c(-c2ccccc2)[nH]n2c(=O)c3c(nc12)CCCC3`?
HCT116 PTEN-null: 90; bCat KO growth: 92

How did CCCCCCc1cc2cc(S(=O)(=O)c3ccc(F)c(Cl)c3)c(=O)oc2cc1O do in these assays?
HCT116 PTEN-null: 3.1*; bCat KO growth: 2.9*

Results for COc1ccccc1NC(=O)Cn1nc(-c2ccc(Cl)cc2)c2ccccc2c1=O ?
H69AR inhibit: 35*; HUVEC prolif 384: 89; HCT116 PTEN-null: 14; bCat KO growth: 9; Fibroblast inh: 105

Results for COc1ccc(C2C(C(=O)c3ccccc3)=C(C)Nc3nc4ccccc4n32)cc1OC (centres undefined) ?
HCT116 PTEN-null: 84; bCat KO growth: 90

What do the screens show for `Cc1ccccc1NC(=O)c1c(O)c2cccc3c2n(c1=O)CCC3`?
H69AR inhibit: 31*; HUVEC prolif 384: 98; Fibroblast inh: 92

What do the screens show for `COc1cc2cc(/C=C/C(=O)c3ccco3)c(Cl)nc2cc1OC`?
H69AR inhibit: 7.9*; HUVEC prolif 384: 68; HCT116 PTEN-null: 8; bCat KO growth: 18; Fibroblast inh: 86

How did CC1(C)Cc2c(sc3c4nnnn4c4nnnn4c23)CO1 do in these assays?
H69AR inhibit: 2.5*; HUVEC prolif 384: 54; HCT116 PTEN-null: 14; bCat KO growth: 8; Fibroblast inh: 93

Results for O=C(/C=C\Nc1cccc(F)c1)c1cccs1 ?
HCT116 PTEN-null: 104; bCat KO growth: 84

What do the screens show for `CCOC(=O)C1=NN(c2ccccc2)C2=NC(C)=C(C(=O)OC)C(c3ccc(C)cc3)N12` (centres undefined)?
HCT116 PTEN-null: 82; bCat KO growth: 85

How did COc1ccc2c(c1)c(=O)oc1c(C)c3occ(C)c3cc12 do in these assays?
H69AR inhibit: 35*; HUVEC prolif 384: 116; Fibroblast inh: 102

What do the screens show for `Cc1ccccc1Nc1nc(-c2sc(NC(=O)c3ccc([N+](=O)[O-])cc3)nc2C)cs1`?
HCT116 PTEN-null: 93; bCat KO growth: 97

How did CCOC(=O)c1c(NC(=O)c2ccc(Cl)s2)sc(C)c1C do in these assays?
H69AR inhibit: 33*; HUVEC prolif 384: 76; Fibroblast inh: 100
